Results published in ChEMBL document CHEMBL1140546, “3,5-Disubstituted quinolines as novel c-Jun N-terminal kinase inhibitors” (Bioorg Med Chem Lett, 2007).

These compounds were tested against Mitogen-activated protein kinase 10 (Homo sapiens, UniProt P53779) (assay: Inhibition of JNK3 by HTRF assay).
Outline: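 JNK3 phosphorylation of biotinylated-ATF2, final 0.3 nM JNK3, 0.4 nM substrate, 1 μM ATP. The phospho-Thr71-ATF-2 product is detected with a Europium-cryptate-labeled anti-phospho-Thr71-ATF-2 antibody. IC50 values are means of three experiments.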

Mitogen-activated protein kinase 10, sequence (P53779 whole entry): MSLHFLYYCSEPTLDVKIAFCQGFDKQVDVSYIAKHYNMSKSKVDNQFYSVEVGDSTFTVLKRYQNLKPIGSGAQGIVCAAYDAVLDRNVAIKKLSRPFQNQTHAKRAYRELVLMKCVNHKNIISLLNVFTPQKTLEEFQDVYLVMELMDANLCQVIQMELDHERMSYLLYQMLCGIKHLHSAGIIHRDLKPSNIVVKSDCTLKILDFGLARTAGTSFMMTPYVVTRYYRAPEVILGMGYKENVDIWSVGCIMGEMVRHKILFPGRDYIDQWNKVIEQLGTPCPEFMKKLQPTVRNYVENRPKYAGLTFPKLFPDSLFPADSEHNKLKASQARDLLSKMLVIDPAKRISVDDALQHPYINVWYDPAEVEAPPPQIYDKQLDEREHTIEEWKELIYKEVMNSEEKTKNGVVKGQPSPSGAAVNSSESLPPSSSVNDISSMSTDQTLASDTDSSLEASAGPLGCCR

Compared with `CS(=O)(=O)N(c1ccc(-c2cnc3ccc4ccncc4c3c2)cc1)S(C)(=O)=O`, `CS(=O)(=O)Nc1ccc(-c2cnc3ccc4ccncc4c3c2)cc1` is 4.4-fold higher in IC50: 210 nM for the first, 930 nM for the second.

`Nc1ccc(-c2cnc3ccc4ccncc4c3c2)cc1` and `CC(=O)Nc1ccc(-c2cnc3ccc4ccncc4c3c2)cc1` are within 1.5-fold of each other in IC50: 510 nM for the first, 530 nM for the second.

`c1cc2ccc3ncc(-c4ccc(N5CCOCC5)cc4)cc3c2cn1` and `c1ccc(-c2cnc3ccc4ccncc4c3c2)cc1` are within 1.5-fold of each other in IC50: 1300 nM for the first, 1000 nM for the second.

Going from `c1cc2ccc3ncc(-c4ccc(-c5ccn[nH]5)cc4)cc3c2cn1` to `c1ccc(-c2ccc(-c3cnc4ccc5ccncc5c4c3)cc2)cc1`, the IC50 rises from 3600 nM to greater than 20000 nM.

First: CC(=O)N(C(C)=O)c1ccc(-c2cnc3ccc4ccncc4c3c2)cc1
Second: CS(=O)(=O)Nc1ccc(-c2cnc3cccc(Nc4ncccc4Cl)c3c2)cc1
The IC50 of the first is 9.4-fold lower: 1600 nM for the first, 15000 nM for the second.

Going from `CS(=O)(=O)Nc1ccc(-c2cnc3cccc(Nc4ccc(Cl)cn4)c3c2)cc1` to `CS(=O)(=O)Nc1ccc(-c2cnc3cccc(Nc4ncccn4)c3c2)cc1`, the IC50 rises from 120 nM to 480 nM (4-fold). The first is the more potent here.
